Experimental data as given in paper PMC8161485 (ACS Central Science, 2021).
Substitutions are numbered along the chain they refer to.

Key:
[1] = test system: AML04 primary AML specimen; experiment: Cell viability of primary AML specimen AML04; type: cell-based; details: Homo sapiens, read-out: AML04 LC50
Method in brief: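 Primary AML samples came from consenting donors. Live mononuclear cells were isolated on a Ficoll-Paque density gradient and cryopreserved, with 40–70% viability after thawing. Cells were kept at 37 °C, humidified, 5% CO2.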

P450BM3 variant FL#62 = target: T1, P450BM3 variant FL#62 (Priestia megaterium, UniProt P14779, A181T/A185V/A198V/A291V/A83V/E253G/F206C/F82S/F88A/H237Q/L354V/P143S/R256S/S227R/T176I/V79A); experiment: Heme spin shift binding of MCL to P450 variant FL#62; set-up: species or system Bacillus megaterium
T1 sequence (P14779 1-1049 V79A/F82S/A83V/F88A/P143S/T176I/A181T/A185V/A198V/F206C/S227R/H237Q/E253G/R256S/A291V/L354V): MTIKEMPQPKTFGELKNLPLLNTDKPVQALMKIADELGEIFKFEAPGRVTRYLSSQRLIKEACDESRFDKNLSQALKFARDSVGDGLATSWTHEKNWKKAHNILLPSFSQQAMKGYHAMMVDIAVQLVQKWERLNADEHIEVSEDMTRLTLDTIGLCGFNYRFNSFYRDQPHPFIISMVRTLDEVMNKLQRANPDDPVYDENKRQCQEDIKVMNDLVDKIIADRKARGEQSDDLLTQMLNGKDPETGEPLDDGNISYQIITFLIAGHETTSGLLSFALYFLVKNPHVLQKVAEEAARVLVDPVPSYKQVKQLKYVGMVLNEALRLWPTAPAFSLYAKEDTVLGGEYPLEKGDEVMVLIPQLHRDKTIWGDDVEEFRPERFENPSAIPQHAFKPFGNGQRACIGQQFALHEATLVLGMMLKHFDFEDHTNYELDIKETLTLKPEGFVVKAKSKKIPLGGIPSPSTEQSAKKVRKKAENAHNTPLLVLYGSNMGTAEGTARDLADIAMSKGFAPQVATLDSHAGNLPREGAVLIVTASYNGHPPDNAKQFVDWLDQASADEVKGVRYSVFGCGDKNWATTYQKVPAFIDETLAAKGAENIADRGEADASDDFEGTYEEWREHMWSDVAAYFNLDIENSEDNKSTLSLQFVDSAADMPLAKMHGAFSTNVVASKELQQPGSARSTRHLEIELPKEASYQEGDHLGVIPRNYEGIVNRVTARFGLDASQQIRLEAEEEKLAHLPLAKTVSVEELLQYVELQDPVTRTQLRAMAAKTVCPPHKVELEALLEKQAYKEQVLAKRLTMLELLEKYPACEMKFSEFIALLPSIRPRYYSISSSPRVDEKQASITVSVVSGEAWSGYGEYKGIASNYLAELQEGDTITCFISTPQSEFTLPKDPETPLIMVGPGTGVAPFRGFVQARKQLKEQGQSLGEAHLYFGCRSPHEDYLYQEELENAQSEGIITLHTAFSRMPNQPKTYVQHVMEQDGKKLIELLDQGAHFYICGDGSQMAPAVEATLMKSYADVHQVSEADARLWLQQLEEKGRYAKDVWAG
Method in brief: (§1)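 Purified P450 (3 μM) in 50 mM potassium phosphate, pH 8.0, titrated with test compound (5–2000 μM) from a 50 mM ethanol stock. A difference spectrum (350–500 nm) was taken at each step. Absorbance change at 390/420 nm (high/low spin) was plotted against concentration, with KD from a nonlinear 1:1 binding fit. At least triplicate, room temperature.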

[2] = target: T2, P450BM3 variant V-H10(A87I) (Priestia megaterium, UniProt P14779, A181T/A185V/A198V/A291V/E253G/F206C/F88I/H237Q/L354V/P143S/R256S/S227R/T176I/V79N); experiment: Heme spin shift binding of MCL to P450 variant V-H10; set-up: species or system Bacillus megaterium
T2 sequence (P14779 1-1049 V79N/F88I/P143S/T176I/A181T/A185V/A198V/F206C/S227R/H237Q/E253G/R256S/A291V/L354V): T1 sequence (P14779 1-1049 V79A/F82S/A83V/F88A/P143S/T176I/A181T/A185V/A198V/F206C/S227R/H237Q/E253G/R256S/A291V/L354V) with A79N, S82F, V83A, A88I
Method in brief: as §1

C=C1C(=O)O[C@H]2[C@H]1CCC(C)=C1CC[C@@](C)(O)[C@@H]12 [MCL, micheliolide]
CC50 [1]: 22.1 µM
Kd (P450BM3 variant FL#62): 61 ± 3 µM
Kd [2]: 1250 ± 54 µM
